According to ChEMBL document CHEMBL1146303, “Spirodiketopiperazine-based CCR5 antagonists: Lead optimization from biologically active metabolite” (Bioorg Med Chem Lett, 2007):

What was measured:
[1] = biological target: T1, C-C chemokine receptor type 5 (Homo sapiens, UniProt P51681); assay: Antagonist activity at human CCR5 expressed in CHO cells assessed as inhibition of MIP-1-alpha-stimulated calcium mobilization; assay type: functional, cell-based
In short: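 Cells expressing human CCR5 (hCCR5/CHO) were stimulated with MIP-1α, and the rise in intracellular calcium was measured. Potency is reported as an IC50 for inhibition of the calcium response.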

[2] = biological target: T1, C-C chemokine receptor type 5; assay: Displacement of [125I]MIP1-alpha from human CCR5 expressed in CHO cells; assay type: cell-based
[3] = system: Human immunodeficiency virus; assay: Antiviral activity against HIV; assay type: functional, organism-based; settings: Human immunodeficiency virus 1
[4] = system: Human immunodeficiency virus 1; assay: Anti-infective activity against HIV1 BAL in MAGI CCR5+ cells; assay type: functional, organism-based; settings: Human immunodeficiency virus 1, BAL
Cytochrome P450 3A4 = Cytochrome P450 3A4 (Homo sapiens, UniProt P08684); assay: Inhibition of CYP3A4; assay type: ADME
[5] = Aqueous solubility at pH 6.8; assay type: physicochemical
[6] = Bioavailability in rat; assay type: ADME, organism-based; settings: in vivo

T1 sequence (P51681 whole entry): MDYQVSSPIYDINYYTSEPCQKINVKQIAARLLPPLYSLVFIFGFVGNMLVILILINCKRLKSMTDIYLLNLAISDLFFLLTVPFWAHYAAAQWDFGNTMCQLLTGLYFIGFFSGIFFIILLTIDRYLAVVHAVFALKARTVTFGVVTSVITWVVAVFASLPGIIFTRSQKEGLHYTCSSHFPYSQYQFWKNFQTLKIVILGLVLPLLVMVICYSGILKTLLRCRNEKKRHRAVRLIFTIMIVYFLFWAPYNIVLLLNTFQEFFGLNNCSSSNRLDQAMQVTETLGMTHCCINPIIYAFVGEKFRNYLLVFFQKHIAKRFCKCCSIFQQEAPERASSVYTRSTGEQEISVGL
Cytochrome P450 3A4, sequence (P08684 whole entry): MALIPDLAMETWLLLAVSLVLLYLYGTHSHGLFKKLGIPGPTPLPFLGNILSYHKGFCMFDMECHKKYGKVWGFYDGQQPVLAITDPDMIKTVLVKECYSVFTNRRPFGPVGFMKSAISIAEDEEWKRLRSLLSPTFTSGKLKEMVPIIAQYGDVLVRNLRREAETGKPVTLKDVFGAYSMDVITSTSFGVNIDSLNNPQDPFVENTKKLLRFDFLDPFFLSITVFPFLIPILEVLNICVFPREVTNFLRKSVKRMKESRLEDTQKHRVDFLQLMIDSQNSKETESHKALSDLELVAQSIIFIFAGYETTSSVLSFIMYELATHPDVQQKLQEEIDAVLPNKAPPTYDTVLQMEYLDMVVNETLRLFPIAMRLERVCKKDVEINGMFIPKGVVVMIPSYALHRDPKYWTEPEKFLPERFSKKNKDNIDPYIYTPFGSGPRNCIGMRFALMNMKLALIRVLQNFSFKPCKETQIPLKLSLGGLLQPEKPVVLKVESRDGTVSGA

SMILES	IC50 [1] [nM]	IC50 [2] [nM]	IC50 [3] [nM]	IC50 [4] [nM]	IC50 (Cytochrome P450 3A4) [nM]	solubility [5] [µg/mL]	bioavailability [6] [%]	IC90 [3] [nM]
CCCCN1C(=O)C(CC(C)(C)O)NC(=O)C12CCN(Cc1ccc(Oc3ccccc3)cc1)CC2 (stereo not drawn)	79	28						
CCCCN1C(=O)[C@@H](CC(C)C)NC(=O)C12CCN(Cc1ccc(Oc3ccccc3)cc1)CC2	130	29						
CCCCN1C(=O)C(CC2CCCCC2)NC(=O)C12CCN(Cc1ccc(Oc3ccccc3)cc1)CC2.Cl (stereo not drawn)	28		31	337	9300	< 0.2		
CCCCN1C(=O)[C@H]([C@H](O)C(C)C)NC(=O)C12CCN(Cc1ccc(Oc3ccccc3)cc1)CC2	400	68						
CCCCN1C(=O)[C@@H]([C@H](O)C2CCCCC2)NC(=O)C12CCN(Cc1ccc(Oc3ccccc3)cc1)CC2.Cl			0.6	6		2.7	< 1	
CCCCN1C(=O)C(CC(C)C)NC(=O)C12CCN(Cc1ccc(Oc3ccccc3)cc1)CC2.Cl (stereo not drawn)	94	8.3					1.3	676
CCCCN1C(=O)[C@H](CC(C)C)NC(=O)C12CCN(Cc1ccc(Oc3ccccc3)cc1)CC2	84	11						
CCCCN1C(=O)[C@@H]([C@@H](O)C(C)C)NC(=O)C12CCN(Cc1ccc(Oc3ccccc3)cc1)CC2	210	24						
CCCCN1C(=O)[C@H]([C@@H](O)C(C)C)NC(=O)C12CCN(Cc1ccc(Oc3ccccc3)cc1)CC2	150	53						
CCCCN1C(=O)[C@@H]([C@H](O)C(C)C)NC(=O)C12CCN(Cc1ccc(Oc3ccccc3)cc1)CC2.Cl	33	3.5					< 1	
